A selection: hits, their analogues and other compounds. The true share with any hit is near 2.7%.
PAD4 inh = blocks human protein arginine deiminase 4; inhibition, % at 6.36 µM; 330,000 tested, 0.41% active; Q9UM07; recombinant PAD4, RCA probe fluorescence polarization; AID 485272;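 active = percent inhibition above a cutoff equal to the mean of all tested compounds plus 3 SD, cut at about 15% in these data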;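 note: 0% = PAD4 with RCA probe and DMSO and 100% = probe without PAD4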
GSTO1 inh = blocks human GSTO1 in RBBP9 counter-screen; recombinant GSTO1, activity-based probe fluorescence polarization; AID 1974; inhibition, % at 5.96 µM; 300,000 tested, 1.1% active; P78417;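 active = inhibition above the campaign mean inhibition plus 3 SD, cut at about 35% in these data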;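 note: 0% = GSTO1-1 with DMSO and 100% = wells lacking GSTO1-1 enzyme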
SIAE inh = human SIAE inhibition, primary screen. inhibition, % at 9.66 µM. 370,000 tested, 0.69% active. SIAE FP-Rh probe binding, fluorescence polarization;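 active = inhibition above a cutoff: mean of compounds within the control limits plus 3 SD of those, cut at about 17% in these data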;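 note: 0% = plate median of compound wells and 100% = probe without SIAE protein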
Target sequence (Q9HAT2 whole entry, looked up): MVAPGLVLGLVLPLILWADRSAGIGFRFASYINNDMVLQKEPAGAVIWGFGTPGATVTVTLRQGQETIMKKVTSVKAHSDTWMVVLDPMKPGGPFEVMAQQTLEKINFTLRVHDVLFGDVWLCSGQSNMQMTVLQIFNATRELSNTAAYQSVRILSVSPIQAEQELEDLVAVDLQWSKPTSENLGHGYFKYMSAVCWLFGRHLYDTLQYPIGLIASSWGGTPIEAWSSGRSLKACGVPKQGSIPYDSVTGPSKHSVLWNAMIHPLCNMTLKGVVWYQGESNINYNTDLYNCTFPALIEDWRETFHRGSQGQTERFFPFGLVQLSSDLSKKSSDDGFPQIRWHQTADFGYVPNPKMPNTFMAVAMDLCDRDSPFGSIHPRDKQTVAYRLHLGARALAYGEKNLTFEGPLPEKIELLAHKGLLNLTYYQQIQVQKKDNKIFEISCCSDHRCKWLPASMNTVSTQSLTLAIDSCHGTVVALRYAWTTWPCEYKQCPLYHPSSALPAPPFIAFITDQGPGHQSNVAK
RBBP9 inh = blocks human serine hydrolase RBBP9 | AID 1515 | O75884 | inhibition, % at 7.94 µM | recombinant RBBP9, FP-Rh probe fluorescence polarization | 220,000 tested, 0.2% active;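 active = inhibition above the campaign mean of all tested compounds plus 3 SD, cut at about 14% in these data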;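 note: plate controls were DMSO wells with RBBP9 for no effect and wells lacking RBBP9 protein for full effect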
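System: RBBP9 protein | Quantity: 2.5 µM RBBP9 dispensing solution, before mixing | Reagent: FP-Rh probe, 375 nM dispensing solution | Timing: Enzyme-compound preincubation 30 min, then probe labeling 45 min, 25 °C | Measured by: Fluorescence polarization | Read-out: % inhibition | Replication: One well per compound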
PRMT1 inh = inhibitors of human PRMT1. Q99873. recombinant PRMT1, activity-based probe fluorescence polarization. AID 652257. inhibition, % at 2.79 µM. 370,000 tested, 1.3% active;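 active = inhibition above about 21% made by adding two undisclosed values, limit read from the data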
PAD4 confirm = confirmation of human PAD4 inhibitors | shares compounds with PAD4 inh | recombinant PAD4, RCA probe fluorescence polarization | inhibition, % at 6.36 µM | 1,200 tested, 28% active;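 active = mean inhibition across replicates above the hit cutoff set by the earlier primary screen, cut at about 15% in these data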;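 note: inhibitors block active-site labeling by the probe so polarization falls; 0% = PAD4 with probe and DMSO and 100% = probe without PAD4 enzyme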
PRMT1 confirm = PRMT1 (human) inhibition, FP confirmation; shares compounds with PRMT1 inh; recombinant His-PRMT1, activity-based probe fluorescence polarization; inhibition, % at 2.79 µM; 3,300 tested, 42% active; AID 687036;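 active = mean inhibition across replicates above the hit cutoff derived for the earlier primary screen, cut at about 22% in these data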
SIAE confirm = confirmation of human SIAE inhibitors. shares compounds with SIAE inh. SIAE FP-Rh activity-based probe, fluorescence polarization. inhibition, % at 9.66 µM. 2,300 tested, 13% active. AID 1117263;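 active = mean inhibition of the replicates above the hit cutoff set in the primary screen, cut at about 17% in these data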;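 note: 0% = SIAE with DMSO and probe and 100% = probe without SIAE; inhibitors lower polarization as more probe stays unbound to SIAE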
The depositor's hits bear a star; x = no result given.

SMILES	PAD4 inh	GSTO1 inh	SIAE inh	RBBP9 inh	PRMT1 inh	PAD4 confirm	others
CCOC(=O)CNC(=O)c1sc(NC(=O)c2cccc(F)c2)nc1C	25*	1	6	-8	0	2
Cc1ccc(S(=O)(=O)N(C)CCCC(=O)n2nc(C)cc2C)cc1	2	-6	2	5	1	x
Cc1nc2c(sc3nc4c(cc32)COC(C)(C)C4)c(=O)n1Cc1ccccc1	4	4	2	-2	-4	x
COc1ccccc1N1CCN(C(=O)c2coc(=O)c(Br)c2)CC1	34*	-2	-2	1	0	-1
Cc1nn2c(nc1=O)SCC(c1ccccc1)=N2	18*	9	10	-3	24*	-6
COc1cc(NC(=O)c2cccs2)c(OC)cc1NC(=O)c1cccs1	-8	11	x	x	x	x
O=C1NC2=C(C(=O)CCC2)C(c2ccccc2Cl)N1 (centres undefined)	-2	1	5	x	-1	x
COc1ccc(NCc2nnc(SCc3ccc(Cl)cc3)n2-c2ccccc2)cc1	-5	5	5	-2	2	x
O=C(O)CSc1ncnc2scc(-c3ccccc3)c12	6	2	3	-7	1	x
O=C(OCC(=O)C12CC3CC(CC(C3)C1)C2)c1ccc(CO)cc1	-2	x	3	x	1	x
O=[N+]([O-])c1ccc2nc(-c3ccccc3)n(OCc3ccc(Cl)cc3)c2c1	84*	0	-7	-5	0	4
CCOc1ccc2oc(=O)cc(CN3CCN(Cc4ccccc4)CC3)c2c1	3	6	11	x	-3	x
N#C/C(=C\c1cccnc1)C(=O)Nc1ccc(O)cc1F	18*	-4	11	x	3	7
COc1ccc(OC)c2c1C(=O)c1ccccc1C2=O	41*	10	24*	-6	52*	38*	SIAE confirm=10
Cc1cc(C)nc(Nc2n[nH]c(-c3ccccc3C)n2)n1	4	-5	-1	-2	-3	x
Cc1ccccc1Nc1nc(N)nc(COC(=O)c2ccco2)n1	1	x	4	x	-2	x
COc1ccc(N/C(C)=C/C(=S)Nc2ccccc2)cc1	-1	1	11	2	-1	x
CC#CC(=O)N1CCC(CCC(=O)N(C)Cc2ccccc2)CC1	5	2	3	x	4	x
Cc1ccc(/C(=N/Nc2nc3ccccc3s2)C2=C(O)c3ccccc3C2=O)cc1	42*	-17	-5	-11	2	17*
CC(=O)Nc1c(Br)cc2c(c1Br)C(=O)c1ccccc1-2	x	x	-1	x	2	x
Cc1n[nH]c(C)c1N1C(=O)c2cccc3c(N4CCCCCC4)ccc(c23)C1=O	38*	13	2	2	100*	27*	PRMT1 confirm=88*
O=C(N/N=C/c1ccc([N+](=O)[O-])cc1)c1ccc(NS(=O)(=O)c2cccs2)cc1	-2	x	6	x	-1	x
COc1ccc2c(c1OC)C(=O)N(c1nccs1)C2	-2	3	-5	-4	4	x
O=C1N/C(=C/c2ccc(N3CCOCC3)o2)C(=O)N1c1ccccc1	119*	1	-1	-6	46*	4
CCN(C[C@H]1N[C@@](CC)(C(=O)OC)[C@H]2C(=O)N(C)C(=O)[C@@H]12)C(=O)COC	-1	x	-2	x	-3	x
COc1ccc(C(=O)Oc2ccc3oc(=O)sc3c2)cc1	48*	31	-25	-20	76*	12
CCCC(=O)N(c1ccc2oc(=O)sc2c1)S(=O)(=O)c1cccs1	16*	15	-33	-14	85*	18*	PRMT1 confirm=37*
CSCc1cccc(C(=O)OC(C)C(=O)Nc2c(C)n(C)n(-c3ccccc3)c2=O)c1 (centres undefined)	24*	x	0	x	-1	6
CCOC(=O)C(=CNNc1cccc(Cl)c1)C(=O)OCC	-4	-4	12	-4	-4	x
Cc1ccc(C)c(NS(=O)(=O)c2cc(C(=O)Nc3cccc(N(C)S(C)(=O)=O)c3)ccc2C)c1	-7	-17	-31	0	-2	x

Screens deposited in PubChem BioAssay by The Scripps Research Institute Molecular Screening Center.
